Bioassay records as filed in PubChem.
An excerpt weighted towards active compounds, which were near 3% of everything screened.
S1P1 ag-PAM: S1P1 agonists and agonism potentiators, primary screen, cell-based, primary and confirmation screens, CRE-bla reporter. Sphingosine 1-phosphate receptor 1 (Homo sapiens), P21453. S1P1 CRE-bla cells, forskolin, beta-lactamase FRET, potentiator mode; S1P1 agonist co-added at EC20, 2 nM; 100% = saturating reference agonist, 0% = basal. activation, % at 9.5 µM. 56,000 tested, 0.57% active;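 active = activation above a cutoff set at the mean activation of all tested compounds plus 3 SD, cut at about 54% in these data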;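 also: forskolin at 4 µM as EC80 and the EC20 agonist is SEW2871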
HTR1A agonist: human 5-HT1a receptor agonists, primary screen, cell-based, CHO, Ga15 NFAT-bla reporter; CHO 5-HT1a Ga15 NFAT-bla reporter, FRET ratio; 0% basal, 100% maximal reference agonist; 65,000 tested, 0.56% active; activation, % at 10 µM; 5-hydroxytryptamine receptor 1A (Homo sapiens), P08908;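 active = activation above the screen-wide mean activation plus 3 SD, cut at about 19% in these data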
Target sequence (P08908 whole entry, looked up): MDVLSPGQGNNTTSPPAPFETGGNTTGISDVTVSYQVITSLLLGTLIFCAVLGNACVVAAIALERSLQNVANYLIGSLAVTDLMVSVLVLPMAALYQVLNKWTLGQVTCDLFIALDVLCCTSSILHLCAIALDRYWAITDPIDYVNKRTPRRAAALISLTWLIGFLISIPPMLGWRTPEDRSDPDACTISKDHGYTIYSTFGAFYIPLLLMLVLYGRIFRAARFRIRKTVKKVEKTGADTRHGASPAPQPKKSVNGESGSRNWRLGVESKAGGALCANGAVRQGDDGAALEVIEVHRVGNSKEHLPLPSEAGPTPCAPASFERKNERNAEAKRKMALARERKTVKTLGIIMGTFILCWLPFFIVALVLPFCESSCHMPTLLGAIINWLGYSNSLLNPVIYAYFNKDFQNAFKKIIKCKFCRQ
HTR1E antagonist: 5-HT1E receptor antagonists, primary screen, cell-based, HTS; 5-hydroxytryptamine receptor 1E (Homo sapiens), P28566; CHO 5-HT1E Ga15 NFAT-bla reporter, FRET, antagonist; inhibition, % at 6 µM; 65,000 tested, 0.99% active; AID 571, 2007;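 active = inhibition above a set limit, the mean inhibition across every tested compound plus 3 SD, cut at about 29% in these data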;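 also: signal is the 460 over 535 nm emission ratio of beta-lactamase substrate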
HTR1E agonist: 5-HT1E receptor agonists, primary screen, cell-based, HTS | 5-hydroxytryptamine receptor 1E (Homo sapiens), P28566 | CHO 5-HT1E Ga15 NFAT-bla reporter, FRET; 0% DMSO wells, 100% control agonist wells | activation, % at 6 µM | 65,000 tested, 0.69% active | AID 574, 2007;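 active = activation above a set limit, the screen-wide mean activation plus 3 SD, cut at about 8.5% in these data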
S1P3 agonist: human S1P3 receptor agonists, primary screen, cell-based, primary and confirmation, NFAT-BLA reporter; S1P3 NFAT-BLA reporter cells, agonism, FRET ratio; relative to 1 µM S1P, basal subtracted; Sphingosine 1-phosphate receptor 3 (Homo sapiens), Q99500; activation, % at 4.5 µM; 60,000 tested, 0.1% active;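 active = activation above the screen-wide mean plus 3 SD, cut at about 4.5% in these data, passing the limit was not always enough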
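Assay system: stable CHO line with human S1P3, Gα16, NFAT-BLA reporter; Detection: FRET β-lactamase substrate fluorescence, excitation 405 nm, 460/535 nm emission ratio, background-subtracted; Read-out: percent activation versus median 1 µM S1P response, basal-subtracted, per plate; Incubation: cells plated overnight, compound 4 h 37 °C, substrate 2 h RT.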
5-HT1A blocker: human 5-HT1a receptor antagonists, primary screen, cell-based, CHO, Ga15 NFAT-bla reporter | 5-hydroxytryptamine receptor 1A (Homo sapiens), P08908 | CHO 5-HT1a Ga15 NFAT-bla reporter, antagonist mode | AID 612, 2007 | 62,000 tested, 0.68% active | inhibition, % at 10 µM;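 active = inhibition above the mean of all tested compounds plus 3 SD, cut at about 43% in these data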;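 also: receptor stimulated by 5-CT agonist at 100 nM near EC80; beta-lactamase reporter measured by ratiometric fluorescence of a cleavable substrate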
Hits are given with their value; - = inactive; . = no result given.

SMILES	S1P1 ag-PAM	HTR1A agonist	HTR1E antagonist	HTR1E agonist	S1P3 agonist	5-HT1A blocker
COc1ccc(Cl)cc1NC(=O)CCN1CCN(c2ccccc2C)CC1	.	-	-	-	.	-
COc1ccc(-c2nnc3n2N=C(c2ccccc2)CS3)cc1OC	-	-	-	-	-	-
O=S(=O)(Nc1ccc(N2CCOCC2)cc1)c1cccs1	-	-	-	10	-	-
CCOC(=O)CN(C(=O)CSc1nnc(-c2cccc(OC)c2)o1)c1ccc(F)cc1	82	-	-	-	-	-
COc1ccc(C(=O)Oc2c(CN3CCOCC3)cc(Cl)c3cccnc23)cc1	-	-	-	-	-	-
N#Cc1c(-c2ccco2)cc(-c2cccnc2)nc1N	-	-	38	-	-	-
CN1CCN(c2ccccc2NC(=O)c2ccc(Br)o2)CC1	-	-	-	13	-	-
CC1(C)CC(=O)C(/C=N/n2cnc3ccccc3c2=O)=C(O)C1	-	-	-	-	-	-
Oc1ccc(COCc2ccccc2)c2cccnc12	-	-	47	-	-	-
CN1CCN(c2nc(-c3ccncc3)nc3ccccc23)CC1	.	-	-	9.1	-	-
CCCCCOC(=O)NCC(O)c1ccccc1 (stereo unspecified)	-	-	-	-	-	-
Nc1c(C(=O)OCC2CCCO2)c2nc3ccccc3nc2n1C1CCCC1 (stereo unspecified)	-	-	-	-	-	-
C=CCS/C(=N\n1cnc2ccccc2c1=O)N1CCCCC1	-	99	-	-	-	-
Cc1ccc(N(CC2=NCCN2)c2cccc(O)c2)cc1	-	.	52	-	-	.
COC(=O)c1ccc(Cn2cnc3c(sc4nc(N5CCOCC5)c5c(c43)CCCC5)c2=O)o1	-	-	-	-	-	.
COc1ccc(C2=Nn3c(nnc3-c3ccccc3)SC2)cc1OC	-	-	49	-	-	.
Cc1cc(OCc2nn[nH]n2)c2c(C)c(Cc3ccccc3)c(=O)oc2c1	-	-	-	-	-	-
CCOC(=O)Nc1ccc2c(c1)N(C(=O)CCN1CCOCC1)c1ccccc1S2=O (stereo unspecified)	-	-	-	-	-	52
CCCSc1nc(N2CCOCC2)c2c(c1C#N)CCCC2	-	-	-	-	23	.
CCN(CC)c1ccc2c(C)c(CN3CCOCC3)c(=O)oc2c1	-	23	-	-	-	-
Cc1ccc(-c2c3c(=O)n(C)c(=O)n(C)c3c3c(C)cc(C)nn23)cc1	-	-	-	-	-	-
CC(C)n1c(SCC(=O)N2CCCc3ccccc32)nc2c1c(=O)n(C)c(=O)n2C	-	-	-	-	-	-
CCOC(=O)C(C)Sc1nc(-c2ccc(OC)cc2)nc2c1c(=O)n(C)c(=O)n2C (stereo unspecified)	-	-	-	-	-	-
COc1ccc(OC)c(C2=Nn3c(nnc3-c3cccc(OC(C)C)c3)SC2)c1	-	-	38	-	-	-
Cc1cc2c(c(Sc3ccccc3)n1)C(=O)OC2	-	-	-	-	-	-
SMILES	S1P1 ag-PAM	HTR1A agonist	HTR1E antagonist	HTR1E agonist	S1P3 agonist	5-HT1A blocker
N=c1cc(C2(O)CCCCC2)n2c(nc3ccccc32)s1	.	-	-	-	.	-
CCN(CC)c1ccc(C2Nc3cccc4cccc(c34)N2)c(O)c1	-	-	32	-	-	.
C=CCN(CC=C)c1nc2ccccc2nc1C(C#N)C(=O)OC(C)C (stereo unspecified)	-	-	-	-	-	.
O=C(Oc1c(CN2CCOCC2)cc(Cl)c2cccnc12)c1ccc(F)cc1	-	-	37	-	-	-
CCOc1ccccc1NC(=O)Cn1nnc(C(=O)NCc2ccco2)c1N	-	-	73	-	-	-
O=C(NCc1ccco1)c1cccc2ccccc12	-	-	-	-	-	-
Cc1nc2oc3c(NCc4ccccc4)ncnc3c2c2c1COC(C)(C)C2	-	-	-	-	-	-
COc1ccccc1N/C(N)=N/c1nc(CSc2ccc(C)cc2)cc(=O)[nH]1	59	-	-	-	-	-
CCCCn1c(NC(=O)c2ccccc2)c(C#N)c2nc3ccccc3nc21	-	-	-	-	-	-
CCn1c(SCC(=O)Nc2cc(C)ccc2C)nc2c(c1=O)SC(C)C2 (stereo unspecified)	-	70	-	-	-	-
Cc1cc2c(=O)n(CC(=O)NCC(=O)N3CCN(Cc4ccccc4)CC3)cnc2s1	-	-	-	-	-	-
CC1CCN(Cc2nc3c(c(=O)n(C)c(=O)n3C)n2CCN2CCOCC2)CC1	.	-	-	-	.	-
CCN(CC)c1ccc2cc(-c3nc4ccccc4n3C)c(=O)oc2c1	-	-	82	-	-	54
c1ccc(Cn2nnc3c(N4CCc5ccccc5C4)ncnc32)cc1	-	96	-	-	-	-
CC1Cc2ccccc2N1C(=O)CSc1nc2c(c(=O)n(C)c(=O)n2C)n1Cc1ccccc1 (stereo unspecified)	-	-	-	-	-	-
CCOc1ccc(C2=Nn3c(nnc3-c3cccnc3)SC2)cc1	-	-	-	-	-	.
COc1cc(OC)nc(NC(=O)COC(=O)C2CCCCC2)n1	-	91	-	-	-	-
c1ccc2[nH]c(CSc3nnc(-c4ccncc4)o3)nc2c1	-	-	-	-	-	-
Cc1ccc(-c2nnc3n2N=C(c2ccccc2Br)CS3)cc1	-	-	32	-	-	-
Cc1ccc2c(c1)[nH]c1c(N3CCN(Cc4ccccc4)CC3)ncnc12	133	-	-	-	-	-
CCCN(C(=O)c1cccs1)c1nnc(-c2ccncc2)s1	101	-	-	-	-	-
c1ccc2nc3c(nc2c1)c1ccccc1n3CCN1CCOCC1	-	-	-	-	-	-
CCCC(=O)c1ccc(N2CCN(C(=O)c3ccccc3Br)CC2)c(F)c1	98	-	-	-	-	-
CC1(C2(O)CC(c3ccccc3)ON2)CCCCC1 (stereo unspecified)	-	-	37	-	-	.
Brc1cccc(-c2nnc(SCc3nc4ccccc4[nH]3)o2)c1	-	-	29	-	-	-
N#Cc1sc2nc3c(c(-c4ccco4)c2c1N)CCCC3	-	-	31	-	-	-
CCC(=O)N1CCc2cc(Br)cc(S(=O)(=O)N3CCN(c4ccccn4)CC3)c21	.	-	-	-	.	-
O=C(NCc1ccco1)c1ccccc1Nc1ccc(F)cc1	.	-	29	-	.	-
